Reference: ChEMBL document CHEMBL1799969, “Development of endocannabinoid-based chemical probes for the study of cannabinoid receptors” (J Med Chem, 2011)
Activity calls are given as the source filed them. No cut-off for these calls is given here.

Experiments:
Cannabinoid receptor 1 [1] = molecular target: T1, Cannabinoid receptor 1 (Homo sapiens, UniProt P21554); experiment: Binding affinity to CB1 receptor
How it was run: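 Radioligand competition binding on membranes of HEK-293-EBNA cells transfected with human CB1 receptor, displacing [3H]CP55940. Ki obtained from IC50 by the Cheng-Prusoff equation. Two to four independent experiments, each run in triplicate; mean ± SEM reported.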

Cannabinoid receptor 1 [2] = molecular target: T1, Cannabinoid receptor 1; experiment: Displacement of [3H]-CP55940 from human CB1 receptor expressed in HEK-293-EBNA cell membranes after 90 mins by scintillation counting
Cannabinoid receptor 2 = Cannabinoid receptor 2 (Homo sapiens, UniProt P34972); experiment: Displacement of [3H]-CP55940 from human CB2 receptor expressed in HEK-293-EBNA cell membranes after 90 mins by scintillation counting
How it was run: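 Competitive radioligand binding with [3H]CP55940 on membranes of HEK-293-EBNA cells transfected with human CB1 or CB2 receptor. Ki derived from IC50 by the Cheng-Prusoff equation. Mean ± SEM of two to four independent experiments, each run in triplicate.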

Cannabinoid receptor 1 [3] = molecular target: T1, Cannabinoid receptor 1; experiment: Binding affinity at CB1 receptor expressed in mouse HT22 cells at 1 uM incubated for 1 hr using antiCB1-antibody based fluorescence microscopy; assay type: cell-based; conditions: HT-22
How it was run: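 Transfected HT-22 cells were treated in sequence with the probe (1 μM, 1 h), streptavidin-Alexa 488, anti-CB1 antibody and an anti-rabbit Alexa 633 conjugate. Co-labelling was imaged by fluorescence microscopy in the red channel and as a merge.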

Cannabinoid receptor 1 [4] = molecular target: T1, Cannabinoid receptor 1; experiment: Binding affinity at CB1 receptor expressed in mouse HT22 cells at 1 uM incubated for 1 hr using strepavidin-Alexa Fluor 488 staining based by fluorescence microscopy; assay type: cell-based; conditions: HT-22
How it was run: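 HT-22 mouse hippocampal cells transiently transfected with CB1 were incubated with the biotinylated probe at 1 μM for 1 h. Excess probe was removed and bound probe detected with streptavidin-Alexa Fluor 488. Nuclei were stained with Hoechst 33258 and imaged by fluorescence microscopy. Nontransfected cells, or an excess of HU210, served as specificity controls.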

Chain of Cannabinoid receptor 2 (P34972 whole entry): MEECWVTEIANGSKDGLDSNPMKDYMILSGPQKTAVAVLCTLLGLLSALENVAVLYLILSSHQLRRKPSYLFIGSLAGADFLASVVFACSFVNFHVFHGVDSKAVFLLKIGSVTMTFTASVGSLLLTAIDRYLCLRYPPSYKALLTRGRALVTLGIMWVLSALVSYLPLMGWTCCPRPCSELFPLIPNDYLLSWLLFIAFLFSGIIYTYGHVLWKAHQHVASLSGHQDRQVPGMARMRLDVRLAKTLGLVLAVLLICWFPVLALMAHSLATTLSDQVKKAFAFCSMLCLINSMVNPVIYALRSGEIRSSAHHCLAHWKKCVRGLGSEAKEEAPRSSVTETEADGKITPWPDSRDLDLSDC
T1 sequence (P21554 whole entry): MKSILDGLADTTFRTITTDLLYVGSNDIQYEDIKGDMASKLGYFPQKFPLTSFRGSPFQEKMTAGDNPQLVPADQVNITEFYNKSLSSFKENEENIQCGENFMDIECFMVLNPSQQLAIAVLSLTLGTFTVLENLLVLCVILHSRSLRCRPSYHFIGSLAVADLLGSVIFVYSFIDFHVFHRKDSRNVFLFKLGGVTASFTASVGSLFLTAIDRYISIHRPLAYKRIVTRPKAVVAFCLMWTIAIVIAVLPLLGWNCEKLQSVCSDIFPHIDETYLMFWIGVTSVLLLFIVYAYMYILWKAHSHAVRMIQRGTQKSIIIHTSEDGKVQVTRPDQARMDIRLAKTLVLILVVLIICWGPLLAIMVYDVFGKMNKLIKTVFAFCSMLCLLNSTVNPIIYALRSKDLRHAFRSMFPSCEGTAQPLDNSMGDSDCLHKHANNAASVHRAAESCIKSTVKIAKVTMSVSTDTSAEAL

Structure (SMILES) | Ki (Cannabinoid receptor 1 [1]) | Ki (Cannabinoid receptor 1 [2]) | Ki (Cannabinoid receptor 2) | Activity (Cannabinoid receptor 1 [3]) | Activity (Cannabinoid receptor 1 [4])
CCCCCCC(C)(C)c1cc(O)c2c(c1)OC(C)(C)[C@@H]1CC=C(CO)C[C@@H]21 | 0.06 nM |  |  |  | 
C#CCCCC(=O)N[C@@H](Cc1ccc(C(=O)c2ccccc2)cc1)C(=O)OC[C@@H](C)NC(=O)CCC/C=C\C/C=C\C/C=C\C/C=C\CCCCC |  | 2000 nM | > 2000 nM |  | 
CCCCC/C=C\C/C=C\C/C=C\C/C=C\CCCC(=O)N[C@H](C)COC(=O)CCCCCNC(=O)CCCC[C@@H]1SC[C@@H]2NC(=O)N[C@@H]21 |  | 2000 nM | > 2000 nM |  | 
C#CCCCC(=O)OCC(CO)OCCCC/C=C\C/C=C\C/C=C\C/C=C\CCCCC (stereo not drawn) |  | 84.7 nM | 84.9 nM |  | 
Cc1cc(-c2cc(C(=O)NC3C4(C)CCC(C4)C3(C)C)nn2Cc2ccc(CNCCCCCCN)cc2)ccc1Cl (stereo not drawn) |  |  | 260 nM |  | 
O=C(CCCC[C@@H]1SC[C@@H]2NC(=O)N[C@@H]21)NCCCCCC(=O)OCCCC/C=C\C/C=C\C/C=C\C/C=C\CCCC(=O)NC1CC1 |  | > 2000 nM | > 2000 nM |  | 
CCCCC/C=C\C/C=C\C/C=C\C/C=C\CCCC(=O)OC(CO)CO [2-ARACHIDONOYLGLYCEROL] |  |  | 1300 nM |  | 
CCCCC/C=C\C/C=C\C/C=C\C/C=C\CCCCOC(CO)CO |  | 25 nM | > 1000 nM |  | 
CCCCC/C=C\C/C=C\C/C=C\C/C=C\CCCC(=O)OC(CO)COC(=O)CCCCCNC(=O)CCCC[C@@H]1SC[C@@H]2NC(=O)N[C@@H]21 (stereo partly drawn) |  | > 5000 nM | 379 nM |  | 
C#CCCCC(=O)OC[C@@H](C)NC(=O)CCC/C=C\C/C=C\C/C=C\C/C=C\CCCCC |  | 2000 nM | > 2000 nM |  | 
CCCCC/C=C\C/C=C\C/C=C\C/C=C\CCCCOC(CO)COC(=O)CCCCCNC(=O)CCCC[C@@H]1SC[C@@H]2NC(=O)N[C@@H]21 (stereo partly drawn) |  | 221 nM | 450 nM | Active | Active
C[C@H](CO)NC(=O)CCC/C=C\C/C=C\C/C=C\C/C=C\CCCCOC(=O)CCCCCNC(=O)CCCC[C@@H]1SC[C@@H]2NC(=O)N[C@@H]21 |  | 2000 nM | > 2000 nM |  | 
